{
  "source": "ChEMBL document CHEMBL5365533",
  "about": "“DNA major versus minor groove occupancy of monomeric and dimeric crystal violet derivatives. Toward structural correlations” (Bioorg Med Chem, 2023)",
  "key": {"Calf thymus DNA [1]": {"system": "Calf thymus DNA", "test": "Binding affinity to calf thymus DNA assessed as change in melting temperature by UV thermal denaturation assay", "type": "nucleic-acid assay", "details": "Bos taurus", "method_in_brief": "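CT DNA in 10 mM Tris-HCl pH 7.0 at a DNA:ligand ratio of 30:1, in 1 cm quartz cuvettes. Absorbance read every 2 °C from 25 to 95 °C, heating at 1 °C/min. Tm taken from first-derivative plots.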"}, "[2]": {"test": "Binding affinity to DDD hairpin DNA (unknown origin) assessed as binding constant at 100 uM by ITC analysis", "method_in_brief": "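Isothermal titration calorimetry of DDD hairpin (10 μM in cell) titrated with ligand (100 μM in syringe), 10 mM Tris-HCl pH 7.0, 30 °C; 25 injections of 10 μL. Heats of dilution subtracted; single-site binding model fitted; K averaged from triplicate experiments.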"}, "[3]": {"test": "Displacement of Ethidium bromide from cMyc (5'-CACGTG-3') hairpin DNA (unknown origin)/EtBr complex assessed as binding constant by crystal violet staining based analysis"}, "[4]": {"test": "Binding affinity to DDD hairpin DNA (unknown origin) in Tris-HCl buffer at pH 5.0 assessed as negative induced CD bands formation at 310nm at 1 mM incubated for 5 mins by CD spectra analysis", "method_in_brief": "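Ligand (1 mM stock) added in small aliquots to DDD hairpin (8.8 μM) in 10 mM Tris-HCl pH 5.0; mixed by inversion and incubated 5 min at 20 °C. CD recorded 215–350 nm in 0.5 nm steps as the average of three scans.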"}, "Calf thymus DNA [5]": {"system": "Calf thymus DNA", "test": "Binding affinity to calf thymus DNA assessed as hypochromic shift by UV spectroscopic analysis", "type": "nucleic-acid assay", "details": "Bos taurus", "method_in_brief": "(§1)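 UV titration in 10 mM Tris-HCl pH 7.0 with ligand fixed at 5.0 μM and CT DNA:ligand ratios of 0:1, 1:1, 2:1, 5:1, 10:1 and 30:1.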"}, "Calf thymus DNA [6]": {"system": "Calf thymus DNA", "test": "Binding affinity to calf thymus DNA in Tris-HCl buffer at pH 7.0 assessed as minimal change in viscosity at 2 to 26 uM incubated for 30 mins by Ostwald viscometer analysis", "type": "nucleic-acid assay", "details": "Bos taurus, dose 2-26 µM", "method_in_brief": "(§2)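 Ostwald viscometer at 23.0 ± 1 °C. CT DNA held at 300 μM/bp in 10 mM Tris-HCl pH 7.0 with ligand or ethidium at 0–26 μM, incubated 30 min before timing flow. (η/η0)^1/3 plotted against [ligand]/[DNA]; three replicates, SD shown.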"}, "DNA [7]": {"system": "DNA", "test": "Displacement of Ethidium bromide from (AT)5 (5'-GGGATATA-TATATCCC-3') DNA (unknown origin)/EtBr complex assessed as decrease in initial absorbance of DNA by crystal violet staining based analysis", "type": "nucleic-acid assay"}, "Calf thymus DNA [8]": {"system": "Calf thymus DNA", "test": "Binding affinity to calf thymus DNA in Tris-HCl buffer at pH 7.0 assessed as differential groove occupancy at 100 uM by ITC analysis", "type": "nucleic-acid assay", "details": "Bos taurus", "method_in_brief": "(§3)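 ITC of CT DNA (100 μM/bp in cell) titrated with ligand (100 μM in syringe), 10 mM Tris-HCl pH 7.0; 25 injections of 10 μL at 30 °C, or for one ligand 50 injections of 5 μL at 27 °C. Buffer-into-DNA heats subtracted; single-site model gives K, N, ΔH and ΔS.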"}, "Calf thymus DNA [9]": {"system": "Calf thymus DNA", "test": "Ratio of Kapp for displacement of ethidium bromide from calf thymus DNA/EtBr complex to Kapp for displacement of ethidium bromide from calf thymus DNA/EtBr in presence of netropsin", "type": "nucleic-acid assay", "details": "Bos taurus", "method_in_brief": "(§4)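 Fluorescence titration of CT DNA (1.0 μM/bp) plus ethidium (0.5 μM), with or without netropsin or methyl green (0.5 μM each), against increasing ligand in 10 mM Tris-HCl pH 7.0. Excitation 520 nm, emission 590 nm, read after 3 min equilibration. C50 is the concentration giving 50% fluorescence loss; Kapp = 9.5×10^6 M⁻¹ × C_ethidium/C50.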"}, "[10]": {"test": "Displacement of Ethidium bromide from G5C5 (5'-AAAGGGGG-CCCCCTTT-3') DNA (unknown origin)/EtBr complex assessed as decrease in initial absorbance of DNA by crystal violet staining based analysis"}, "AT rich DNA": {"system": "AT rich DNA", "test": "Displacement of Ethidium bromide from AT3 (5'-ATATAT-3') hairpin DNA (unknown origin)/EtBr complex assessed as binding constant by crystal violet staining based analysis", "type": "nucleic-acid assay"}, "Calf thymus DNA [11]": {"system": "Calf thymus DNA", "test": "Binding affinity to calf thymus DNA in Tris-HCl buffer at pH 7.0 assessed as change in entropy at 100 uM by isothermal titration […] analysis", "type": "nucleic-acid assay", "details": "Bos taurus", "method_in_brief": "as §3"}, "DNA [12]": {"system": "DNA", "test": "Displacement of Ethidium bromide from A5T5 (5'-GGGAAAAATTTTTCCCCC-3') DNA (unknown origin)/EtBr complex assessed as decrease in initial absorbance of DNA by crystal violet staining based analysis", "type": "nucleic-acid assay"}, "[13]": {"test": "Displacement of Ethidium bromide from STAT6 (5'-TCCTAG-3') hairpin DNA (unknown origin)/EtBr complex assessed as binding constant by crystal violet staining based analysis"}, "[14]": {"test": "Binding affinity to DDD (5-CGAATT-3') hairpin DNA (unknown origin) assessed as binding constant by isothermal titration calorimetry"}, "Calf thymus DNA [15]": {"system": "Calf thymus DNA", "test": "Binding affinity to calf thymus DNA in Tris-HCl buffer at pH 7.0 assessed as change in enthalpy at 100 uM by isothermal titration […] analysis", "type": "nucleic-acid assay", "details": "Bos taurus", "method_in_brief": "as §3"}, "Calf thymus DNA [16]": {"system": "Calf thymus DNA", "test": "Binding affinity to calf thymus DNA in Tris-HCl buffer at pH 7.0 assessed as rigidification of DNA from intercalation of drug incubated for 30 mins by Ostwald viscometer analysis", "type": "nucleic-acid assay", "details": "Bos taurus", "method_in_brief": "as §2"}, "Calf thymus DNA [17]": {"system": "Calf thymus DNA", "test": "Binding affinity to calf thymus DNA assessed as bathochromic shift by UV spectroscopic analysis", "type": "nucleic-acid assay", "details": "Bos taurus", "method_in_brief": "as §1"}, "Calf thymus DNA [18]": {"system": "Calf thymus DNA", "test": "Binding affinity to calf thymus DNA in Tris-HCl buffer at pH 7.0 assessed as lengthening of DNA from intercalation of drug incubated for 30 mins by Ostwald viscometer analysis", "type": "nucleic-acid assay", "details": "Bos taurus", "method_in_brief": "as §2"}, "Calf thymus DNA [19]": {"system": "Calf thymus DNA", "test": "Ratio of Kapp for displacement of ethidium bromide from calf thymus DNA/EtBr complex to Kapp for displacement of ethidium bromide from calf thymus DNA/EtBr in presence of methyl green", "type": "nucleic-acid assay", "details": "Bos taurus", "method_in_brief": "as §4"}, "[20]": {"test": "Displacement of Ethidium bromide from NFAT1 (5-GAAAAA-3') hairpin DNA (unknown origin)/EtBr complex assessed as binding constant by crystal violet staining based analysis"}},
  "note": "The source made the active and inactive calls. The rule behind the calls is not given here.",
  "data": [
    {"smiles": "Cc1cc(N(C)C)cc(C)c1C(=C1C=CC(=[N+](C)C)C=C1)c1ccc(N(C)C)cc1", "values": [
      {"measurement": "ΔTm", "setting": "Calf thymus DNA [1]", "result": 2.8, "unit": "°C"},
      {"measurement": "K", "setting": "[2]", "result": "14.6 10^5/M"},
      {"measurement": "K", "setting": "[3]", "result": "1.26e+06", "unit": "M⁻¹"},
      {"measurement": "Activity", "setting": "[4]", "result": "Active"},
      {"measurement": "Activity", "setting": "Calf thymus DNA [5]", "result": "Active"},
      {"measurement": "Activity", "setting": "Calf thymus DNA [6]", "result": "Dose-Dependent Effect"},
      {"measurement": "C50", "setting": "DNA [7]", "result": 1.57, "unit": "µM"},
      {"measurement": "Activity", "setting": "Calf thymus DNA [8]", "result": "Active"},
      {"measurement": "Ratio", "setting": "Calf thymus DNA [9]", "result": 1.3},
      {"measurement": "C50", "setting": "[10]", "result": 2.05, "unit": "µM"},
      {"measurement": "K", "setting": "AT rich DNA", "result": "0.21 10^5/M"},
      {"measurement": "deltaS", "setting": "Calf thymus DNA [11]", "result": 0.122, "unit": "kcal/mol"},
      {"measurement": "C50", "setting": "DNA [12]", "result": 1.86, "unit": "µM"},
      {"measurement": "K", "setting": "[13]", "result": "1.06 10^5/M"},
      {"measurement": "K", "setting": "[14]", "result": "14.6 10^5/M"},
      {"measurement": "deltaH", "setting": "Calf thymus DNA [15]", "result": 29.7, "unit": "kcal/mol"},
      {"measurement": "Activity", "setting": "Calf thymus DNA [16]", "result": "Active"},
      {"measurement": "Activity", "setting": "Calf thymus DNA [17]", "result": "Active"},
      {"measurement": "Activity", "setting": "Calf thymus DNA [18]", "result": "Active"},
      {"measurement": "Ratio", "setting": "Calf thymus DNA [19]", "result": "> 8"},
      {"measurement": "K", "setting": "[20]", "result": "0.19 10^5/M"}
    ]}
  ]
}
